Assay results from different studies.
Compare with care: the assays were run in different laboratories.
Target: Serine/threonine-protein kinase SIK3 (SIK3, Homo sapiens, UniProt Q9Y2K2)

CN(C)c1nccc(-c2cnn3ncccc23)n1 — remaining binding (binding; 1 µM): 99%
Nc1ncc2c(n1)-c1c([nH]c3ccc(C#CC4CC4)cc13)CCCC2 — remaining binding (binding, competition with immobilised ligand; 1 µM): 100%
Cc1cc(C)c(-n2ccn3nc(-c4cccnc4)cc23)cc1NC(=O)c1cc(C#N)cc(S(F)(F)(F)(F)F)c1 — remaining binding (cell-free assay, competition with immobilised ligand; 0.1 µM): 75.3%
CC1CCCN1c1nccc(-c2cnn3ncccc23)n1 (centres unmarked) — remaining binding (binding; 1 µM): 94%
CCC(=O)N[C@@H]1CC[C@H](C(=O)N(C)c2ccc(-c3nc4ccccc4o3)cc2)C1 — remaining binding (cell-free assay, competition with immobilised ligand; 1 µM): 100%
CCN1CCN(Cc2ccc(C(=O)Nc3ccc(C)c(Oc4ccc5c(c4)CC(=O)N5)c3)cc2C(F)(F)F)CC1 — remaining binding (binding, competition with immobilised ligand; 1 µM): 100%
COc1cnc(Nc2cccc(S(N)(=O)=O)c2)nc1N1CCN(c2ccccc2)CC1 — remaining binding (binding, competition with immobilised ligand; 1 µM): 84%
CN(C)c1ncc(F)c(-c2cnn3ncccc23)n1 — remaining binding (binding; 1 µM): 87%
O=C(c1ccc(Nc2ncc(Cl)c(-c3cc4ccccc4s3)n2)cc1)N1CCC(N2CCCC2)CC1 — remaining binding (binding, competition with immobilised ligand; 1 µM): 98%
O=C(Nc1ccc(Oc2ccc(F)cc2)cc1)N1CCc2ncccc2[C@H]1c1ccc(F)cc1 — remaining binding (cell-free assay, competition with immobilised ligand; 1 µM): 100%
CNC(=O)[C@@H]1CC[C@@H](n2c(-c3ccc4cnccc4c3)nc3ccc(C(=O)NCc4cccc(C(N)=O)c4)cc32)C1 — remaining binding (binding, competition with immobilised ligand; 1 µM): 88%
CN(C)C(=O)Cn1cc(-c2nc(C3(c4ccc(-c5cnc(N)nc5)cc4)CC3)no2)cn1 — remaining binding (cell-free assay, competition with immobilised ligand; 1 µM): 100%
c1cnn2ncc(-c3ccnc(N4CCC45COC5)n3)c2c1 — remaining binding (binding; 1 µM): 70%
O=C(NCCCN1CCOCC1)c1ccc(Nc2ncc(Cl)c(-c3ccc(Cl)s3)n2)cc1 — remaining binding (binding, competition with immobilised ligand; 1 µM): 97%
C[C@H](c1ccc(F)cc1)N(Cc1cccc(C(=O)O)c1)C(=O)c1cnc2ccccc2c1 — remaining binding (cell-free assay, competition with immobilised ligand; 1 µM): 80%
O=C(NCC1CCOCC1)c1n[nH]cc1NC(=O)c1c(F)cccc1F — remaining binding (binding, competition with immobilised ligand; 1 µM): 88%
N[C@@H]1CCN(c2nccc(-c3cnn4ncccc34)n2)C1 — remaining binding (binding; 1 µM): 100%
O=C(c1ccc(Nc2ncc(Cl)c(-c3ccc(Cl)s3)n2)cc1)N1CCC(N2CCCC2)CC1 — remaining binding (binding, competition with immobilised ligand; 1 µM): 84%
O=C(NCCCC1CCCCC1)c1ccc(CNC(=O)c2cnn(-c3ccccc3)c2C(F)(F)F)cc1 — remaining binding (cell-free assay, competition with immobilised ligand; 0.1 µM): 76%
C[C@H]1CCN(c2nccc(-c3cnn4ncccc34)n2)C1 — remaining binding (binding; 1 µM): 66%
